High-throughput results: PubChem, several laboratories
A selection: hits, their analogues and other compounds. The true share with any hit is near 9.3%.
D1 allo mod: allosteric modulators of human D1 dopamine receptor | HEK293 D1, CRE-luciferase, dopamine EC30 potentiation; actives deviate in either direction | B-score at 10 µM | 5.9% of 58,000 active | AID 641;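 active means luminescence count or its row- and column-corrected plate score outside the 99.7% band of the plate's sample wells, on either side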
Ecoli WT expand: E. coli BW25113 growth inhibition, expanded screen; OD600 absorbance; growth inhibition, % at 100 µM; 0.15% of 98,000 active;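 active means growth inhibition above about 50% at one test dose, limit read from the data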;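 further: growth measured after 20 h incubation at 37 °C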
PostGolgi yeast: growth inhibition of a yeast mutant, post-Golgi transport screen; inhibition, % at 10 µM; post-Golgi transport phenotypic cell assay; AID 739; 0.9% of 98,000 active;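 further: yeast cells grown in 1536-well plates; yeast grown about 18 h at 30C before absorbance read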
PostGolgi ctrl: inhibits growth of the yeast control strain; efflux-deficient yeast background strain, growth absorbance A615, 16 h; inhibition, % at 10 µM; 5% of 98,000 active; AID 738
DAT uptake mod: changed human dopamine transporter uptake under cocaine IC80; Q01959; LLC-PK1 hDAT cells, [14C]-dopamine uptake with cocaine IC80; actives deviate in either direction; B-score at 10 µM; 1.3% of 110,000 active;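 active means Z score or B-score, a plate-position-corrected score, falls beyond the plate's 99.7% confidence bounds, in either direction; inactive means both scores lie inside the 99.7% bounds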;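 further: scored against the spread of the other compound wells on the same plate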
Target sequence (Q01959 whole entry, looked up): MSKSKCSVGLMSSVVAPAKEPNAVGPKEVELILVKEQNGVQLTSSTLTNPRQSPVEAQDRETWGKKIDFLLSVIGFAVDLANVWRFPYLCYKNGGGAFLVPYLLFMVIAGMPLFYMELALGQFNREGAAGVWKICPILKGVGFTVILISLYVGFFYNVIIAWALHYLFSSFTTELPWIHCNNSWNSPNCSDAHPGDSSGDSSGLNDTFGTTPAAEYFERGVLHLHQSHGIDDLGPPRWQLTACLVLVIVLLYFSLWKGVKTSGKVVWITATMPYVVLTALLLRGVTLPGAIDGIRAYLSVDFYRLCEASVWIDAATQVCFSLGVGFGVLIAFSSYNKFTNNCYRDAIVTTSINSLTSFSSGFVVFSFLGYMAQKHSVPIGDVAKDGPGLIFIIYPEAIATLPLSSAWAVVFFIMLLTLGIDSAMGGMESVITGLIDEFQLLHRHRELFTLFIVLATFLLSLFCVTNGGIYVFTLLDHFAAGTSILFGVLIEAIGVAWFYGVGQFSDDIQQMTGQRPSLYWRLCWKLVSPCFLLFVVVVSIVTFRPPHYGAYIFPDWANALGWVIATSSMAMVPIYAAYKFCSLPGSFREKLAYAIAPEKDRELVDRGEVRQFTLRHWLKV
Ecoli tolC: growth inhibitors of E. coli BW25113 tolC mutant. 2.2% of 65,000 active. growth inhibition, % at 10 µM (by protocol). OD615;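 active means growth inhibition at or above a cutoff equal to the mean over every tested compound plus 3 SD, cut at about 60% in these data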;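 further: growth measured after 20 h incubation at 37 °C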
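Doses: one dose of 10 µM final / Material: E. coli BW25113 ΔtolC::kan, tolC deletion mutant strain / Buffer or medium: LB with kanamycin 50 µg/mL / Evaluation: percent growth inhibition / Detection: optical density read at 615 nm / Incubation: 37 °C, 20 h exposure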
Active calls of the source: *; x = not tested or not shown. Unless noted, no stated cut-off is given here; in the data, active means inhibition above about 30%; inactive means the rest.

SMILES	D1 allo mod	Ecoli WT expand	PostGolgi yeast	PostGolgi ctrl	DAT uptake mod	Ecoli tolC
N#Cc1c(NC(=O)CSc2nnc(-c3ccccc3O)n2-c2ccccc2)sc2c1CCCC2	-0.0603	-5.0	24.4	40.0*	-0.274	13.8
CCC1=C(OC(=O)N(CC)CC)N2C(=O)OC(=NCCc3c[nH]c4ccccc34)[C@]2(C)[C@H]2C1=CC[C@H]1C(=O)N(CC(=O)OC)C(=O)[C@H]12	x	x	x	x	2.07	x
O=C(C1=C[C@H](C2CC2)C[C@H](OCCCCO)O1)N1CCOCC1	x	x	x	x	-0.885	x
Cc1c([N+](=O)[O-])c(C(=O)N2CCCC2)nn1C	x	5.0	-3.5	42.0*	0.178	x
Cc1cccc(/C=c2\s/c(=C\C(=O)C(C)(C)C)[nH]c2=O)c1	x	-10.0	-4.5	35.7*	-0.353	x
CN(C)S(=O)(=O)c1cccc(NC(=S)Nc2cc(Cl)cc(Cl)c2)c1	x	31.0	97.1*	84.1*	-2.4	x
Clc1ccc(OCCN2CCN(c3ncnc4sccc34)CC2)cc1	-2.94	5.0	-10.6	33.0*	-0.269	94.5*
CCC(C)n1c(SCC(=O)NC(=O)Nc2ccc3c(c2)OCCO3)nc2ccccc2c1=O (configuration not stated)	-0.104	-11.0	1.1	12.0	-1.09	40.7
CCN(CC)c1ccc2cc(C(=O)Nc3ccc(-n4cnnn4)c(OC)c3)c(=O)oc2c1	1.53	x	x	x	x	-6.5
Cc1ccc(-n2cc(C(C)(C)C)[nH]c2=S)cc1	x	3.0	1.4	8.2	0.0751	5.5
CC(C)=C1SC(N2CCCCC2)=NC1=O	x	0.0	-1.6	-3.6	0.378	x
C=CCNc1sc(C(=O)c2ccccc2)c(N)c1C#N	x	-6.0	4.9	12.8	-0.0718	x
Cc1cc(C(=O)OCc2nc3ccccc3s2)c(C)o1	0.00416	1.0	16.6	4.1	x	100.0*
Cc1ccc2cc(CN(Cc3ccccc3)Cc3nnnn3C3CCCC3)c(=O)[nH]c2c1	-1.09	-18.0	-11.3	38.8*	1.56	73.1*
Cc1c(C)c2cc(Cl)c(O)c(CN3CCN(C)CC3)c2oc1=O	x	2.0	36.0*	4.7	0.297	19.4
CN1C(=O)NC(c2cccc(O)c2)C(C(=O)c2cccs2)C1(O)C(F)(F)F (configuration not stated)	-0.0657	75.0*	-10.5	2.7	0.0825	42.4
CN(C)Cc1cc(CCNC(=O)c2ccc(Cl)cc2)ccc1O	-2.91*	11.0	11.3	-0.8	-0.608	-6.1
O=[N+]([O-])c1ccc(NCCCNS(=O)(=O)c2ccc(Cl)cc2)c(Cl)c1	x	-3.0	36.3*	72.1*	x	x
Cc1sc2nc(C(C)C)nc(SCC(=O)N3CCN(C(=O)c4ccco4)CC3)c2c1C	0.382	-4.0	1.9	41.0*	-1.84	32.2
CCOC(=O)C1CCN(S(=O)(=O)c2cccc3nonc23)CC1	0.349	5.0	14.6	7.6	-0.142	-3.9
Cc1ccc(S(=O)(=O)CC(=O)Nc2nc(-c3ccccc3)cs2)cc1	x	-9.0	-12.7	62.5*	0.106	x
Cc1cc(C)cc(NC(=O)c2nnn(Cc3cc(C)ccc3C)c2N)c1	0.924	-4.0	-7.8	37.0*	0.639	32.4
Cc1onc(-c2c(F)cccc2Cl)c1C(=O)Nc1sc2c(c1C(N)=O)CCC2	x	-18.0	-12.8	32.9*	1.91	x
CCOC(=O)C1=C(C)N=c2s/c(=C/c3ccco3)c(=O)n2C1c1cccc(OC)c1 (configuration not stated)	-0.601	-24.0	-12.2	14.9	0.767	16.4
COc1ccccc1NC(=O)COc1ccc(C(F)(F)F)cc1[N+](=O)[O-]	x	x	x	x	-0.678	x
SMILES	D1 allo mod	Ecoli WT expand	PostGolgi yeast	PostGolgi ctrl	DAT uptake mod	Ecoli tolC
N#Cc1cc(C#N)c(N2CCN(c3ccccn3)CC2)nc1N	x	8.0	-6.9	6.7	-0.956	x
CCn1c(=O)c2c(nc(SCC(=O)NCC3CCCO3)n2C)n(C)c1=O (configuration not stated)	0.669	-3.0	0.6	21.4	-0.677	-13.6
O=C1CCC(/C=C/c2ccccc2)=NN1Cc1ccc(Cl)c(Cl)c1	x	-16.0	22.6	60.2*	0.129	x
Cc1ccc(S(=O)(=O)N(CC(=O)O)Cc2ccccc2F)cc1	-0.875	5.0	-7.3	2.3	-1.24	7.8
COc1ccc(/C=N/Nc2nnc(-c3ncc[nH]3)c3ccccc23)cc1	x	-6.0	-2.5	8.1	-0.852	x
O=C(Cc1ccccc1)Nc1cc(C(=O)c2ccccc2)ccc1N1CCOCC1	x	-22.0	1.7	10.6	2.23	x
CCN1CCCC1CNC(=O)c1nn(-c2ccc(C)cc2)c(=O)c2c1c1ccccc1n2C (configuration not stated)	-1.8	x	x	x	x	-17.5
CCN(CC)C(=O)CSC1=C(C#N)C(c2cccs2)C=C(C)N1 (configuration not stated)	3.21	-5.0	-8.3	19.1	0.32	4.7
O=C(Nc1ccc(-c2nc3cccnc3s2)cc1)c1ccco1	-5.01*	-10.0	1.3	4.2	0.0965	24.7
